Data as given in article PMC9494671 (ACS Omega, 2022).

Tests used:
[1] = tested on: Human breast adenocarcinoma cell line (MCF-7); assay: MTT cytotoxicity assay, MCF-7; type: cell-based; conditions: for IC50: Homo sapiens, MCF7, 24 h, read-out: IC50 (μM) MCF-7; for cytotoxic activity, class in words, MCF-7: MTT assay
In short: (§1)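 Cells grown in RPMI-1640 with 10% FBS, penicillin 100 units/mL and streptomycin 100 μg/mL at 37 °C, 5% CO2. Seeded at 1.0 × 10^4 cells/well for 48 h, then exposed to a range of test compound concentrations for 24 h, with CA-4 as positive control. MTT (5 mg/mL solution) added for 4 h, formazan dissolved in DMSO, absorbance read at 570 nm. IC50 = 50% growth inhibition, mean ± SD.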

[2] = tested on: Human hepatocellular carcinoma cell line (HepG2); assay: MTT cytotoxicity assay, HepG2; type: cell-based; conditions: for IC50: Homo sapiens, HepG2, 24 h, read-out: IC50 (μM) HePG2; for cytotoxic activity, class in words, HepG2: MTT assay
In short: as §1

[3] = cited from earlier work
tubulin = assay: In vitro tubulin polymerization inhibition assay; type: biochemical; conditions: read-out: IC50 (μM) tubulin polymerization inhibition; 4 mg/mL tubulin, 37 °C, OD340, mean ± SD from three independent experiments
[4] = tested on: Epitheloid cervix carcinoma cell line (HeLa); assay: MTT cytotoxicity assay, HeLa; type: cell-based, human; conditions: for IC50: Homo sapiens, 24 h, read-out: IC50 (μM) HeLa; for cytotoxic activity, class in words, HeLa: MTT assay
In short: as §1

[5] = tested on: Human colorectal carcinoma cell line (HCT-116); assay: MTT cytotoxicity assay, HCT-116; type: cell-based; conditions: for IC50: Homo sapiens, HCT-116, 24 h, read-out: IC50 (μM) HCT-116; for cytotoxic activity, class in words, HCT-116: MTT assay
In short: as §1

[6] = tested on: HepG2, HCT-116, MCF-7, and HeLa cell lines; assay: MTT cytotoxicity assay, statements over the four tested cell lines; type: cell-based, human; conditions: all tested cell lines
In short: as §1

For COc1ccc(/C=C\c2cc(OC)c(OC)c(OC)c2)cc1O [CA-4, combretastatin A-4, reference compound], the IC50 [1] is listed as 4.17 ± 0.2 µM, the IC50 [2] is listed as 4.5 ± 0.2 µM and the solubility in water [3] is listed as “weakly soluble in water”. It also gave an IC50 (tubulin) of […], an IC50 [4] of 5.57 ± 0.3 µM and an IC50 [5] of 5.23 ± 0.3 µM.
In the case of COc1cc(-c2csc(NC(=O)CCl)n2)cc(OC)c1OC [Compound 4, 2-Chloro-N-(4-(3,4,5-trimethoxyphenyl)thiazol-2-yl)acetamide], the IC50 [1] is reported as 62.9 ± 3.1 µM, the IC50 [2] is reported as 62.6 ± 3.1 µM and the “cytotoxic effect, class in words, tested cell lines” value (from here on “cytotoxic effect, class in words”) [6] is reported as “weak (51–100 (weak))”. It also gave an IC50 [4] of 76.9 ± 3.8 µM and an IC50 [5] of 69 ± 3.5 µM.
For COc1cc(-c2csc(NC(=O)CNCCO)n2)cc(OC)c1OC [Compound 5a, 2-((2-Hydroxyethyl)amino)-N-(4-(3,4,5-trimethoxyphenyl)thiazol-2-yl)acetamide], the IC50 [1] was 30 ± 1.5 µM, the IC50 [2] was 22 ± 1.1 µM and the “cytotoxic effect, class in words” value [6] was “moderate (21–50 (moderate))”. The IC50 [4] was 50.9 ± 2.5 µM and the IC50 [5] was 29.4 ± 1.5 µM.
With CCCCNCC(=O)Nc1nc(-c2cc(OC)c(OC)c(OC)c2)cs1 [Compound 5b, 2-(Butylamino)-N-(4-(3,4,5-trimethoxyphenyl)thiazol-2-yl)acetamide] the IC50 [1] was 22.8 ± 1.1 µM, the IC50 [2] was 10.9 ± 0.5 µM and the “cytotoxic activity, class in words, HepG2” value (shortened to “cytotoxic activity … HepG2”) [2] was “strong (11–20 (strong))”. The IC50 [4] was 28.3 ± 1.4 µM and the IC50 [5] was 24.4 ± 1.2 µM.
With COc1cc(-c2csc(NC(=O)CNC(C)C)n2)cc(OC)c1OC [Compound 5c, 2-(Isopropylamino)-N-(4-(3,4,5-trimethoxyphenyl)thiazol-2-yl)acetamide] the IC50 [1] was 15.5 ± 0.8 µM, the IC50 [2] was 11.9 ± 0.6 µM and the “cytotoxic effect, class in words” value [6] was “strong (11–20 (strong))”. The IC50 (tubulin) was 2.95 ± 0.18 µM, the IC50 [4] was 16 ± 0.8 µM and the IC50 [5] was 12.9 ± 0.6 µM.
Work on COc1cc(-c2csc(NC(=O)CN3CCNCC3)n2)cc(OC)c1OC [Compound 6a, 2-(Piperazin-1-yl)-N-(4-(3,4,5-trimethoxyphenyl)thiazol-2-yl)acetamide] yielded an IC50 [1] of 40.9 ± 2 µM, an IC50 [2] of 8.17 ± 0.4 µM and an IC50 (tubulin) of 4.5 ± 0.27 µM. The IC50 [4] was 47.7 ± 2.4 µM and the IC50 [5] was 28.9 ± 1.4 µM.
COc1cc(-c2csc(NC(=O)CN3CCN(C)CC3)n2)cc(OC)c1OC [Compound 6b, 2-(4-Methylpiperazin-1-yl)-N-(4-(3,4,5-trimethoxyphenyl)thiazol-2-yl)acetamide] gave an IC50 [1] of 65.3 ± 3.3 µM, an IC50 [2] of 74.6 ± 3.7 µM and an IC50 [4] of 87.3 ± 4.4 µM. The IC50 [5] was 83.7 ± 4.2 µM.
Molecule CCN1CCN(CC(=O)Nc2nc(-c3cc(OC)c(OC)c(OC)c3)cs2)CC1 [Compound 6c, 2-(4-Ethylpiperazin-1-yl)-N-(4-(3,4,5-trimethoxyphenyl)thiazol-2-yl)acetamide] has an IC50 [1] of 41.4 ± 2.1 µM, an IC50 [2] of 33.9 ± 1.7 µM and an IC50 [4] of 48.2 ± 2.4 µM. For the same molecule, the IC50 [5] was 37.2 ± 1.9 µM.
COc1cc(-c2csc(NC(=O)CN3CCN(c4ccc(F)cc4)CC3)n2)cc(OC)c1OC [Compound 6d, 2-(4-(4-Fluorophenyl)piperazin-1-yl)-N-(4-(3,4,5-trimethoxyphenyl)thiazol-2-yl)acetamide] gave an IC50 [1] of 9.64 ± 0.5 µM, an IC50 [2] of 4.03 ± 0.2 µM and an IC50 (tubulin) of 5 ± 0.3 µM. For the same molecule, the IC50 [4] was 18.7 ± 0.9 µM and the IC50 [5] was 15.7 ± 0.8 µM.
In the case of COc1cc(-c2csc(NC(=O)CN3CCOCC3)n2)cc(OC)c1OC [Compound 6e, 2-Morpholino-N-(4-(3,4,5-trimethoxyphenyl)thiazol-2-yl)acetamide], the IC50 [1] is reported as 39.1 ± 2 µM, the IC50 [2] is reported as 19.8 ± 1 µM and the “cytotoxic activity … HepG2” value [2] is reported as “strong (11–20 (strong))”. The IC50 (tubulin) was 3.72 ± 0.23 µM, the IC50 [4] was 58.8 ± 2.9 µM and the IC50 [5] was 18 ± 0.9 µM. For the same molecule, the “cytotoxic activity, class in words, HCT-116” value (from here on “cytotoxic activity … HCT-116”) [5] was “strong (11–20 (strong))”.
For COc1cc(-c2csc(NC(=O)CNc3ccccc3)n2)cc(OC)c1OC [Compound 7a, 2-(Phenylamino)-N-(4-(3,4,5-trimethoxyphenyl)thiazol-2-yl)acetamide], the IC50 [1] was greater than 100 µM, the “cytotoxic activity, class in words, MCF-7” value [1] was “weak (51–100 (weak))” and the IC50 [2] was 94.1 ± 4.7 µM. For the same molecule, the “cytotoxic activity … HepG2” value [2] was “weak (51–100 (weak))”, the IC50 [4] was 54.1 ± 2.7 µM and the “cytotoxic activity, class in words, HeLa” value [4] was “noncytotoxic (above 100 (noncytotoxic))”. For the same molecule, the IC50 [5] was 52.5 ± 2.6 µM and the “cytotoxic activity … HCT-116” value [5] was “weak (51–100 (weak))”.
For COc1cc(-c2csc(NC(=O)CNc3ccc(Br)cc3)n2)cc(OC)c1OC [Compound 7b, 2-((4-Bromophenyl)amino)-N-(4-(3,4,5-trimethoxyphenyl)thiazol-2-yl)acetamide], the IC50 [1] was 44.8 ± 2.2 µM, the IC50 [2] was 34.2 ± 1.7 µM and the IC50 [4] was 13.1 ± 0.7 µM. For the same molecule, the IC50 [5] was 9.35 ± 0.5 µM.
COc1cc(-c2csc(NC(=O)CNc3ccc([N+](=O)[O-])cc3)n2)cc(OC)c1OC [Compound 7c, 2-((4-Nitrophenyl)amino)-N-(4-(3,4,5-trimethoxyphenyl)thiazol-2-yl)acetamide] gave an IC50 [1] of 10 ± 0.5 µM, an IC50 [2] of 6.26 ± 0.3 µM and an IC50 (tubulin) of 2 ± 0.12 µM. It also gave an IC50 [4] of 9.85 ± 0.5 µM and an IC50 [5] of 7.3 ± 0.4 µM.
For COc1cc(-c2csc(NC(=O)CNc3ccc(Br)c(C(F)(F)F)c3)n2)cc(OC)c1OC [Compound 7d, 2-((4-Bromo-3-(trifluoromethyl)phenyl)amino)-N-(4-(3,4,5-trimethoxyphenyl)thiazol-2-yl)acetamide], the IC50 [1] was 41.4 ± 2.1 µM, the IC50 [2] was 28.1 ± 1.4 µM and the IC50 (tubulin) was 3.42 ± 0.21 µM. The IC50 [4] was 29.8 ± 1.5 µM and the IC50 [5] was 33.1 ± 1.7 µM.
COc1cc(-c2csc(NC(=O)CNc3ccc(N4CCOCC4)cc3)n2)cc(OC)c1OC [Compound 7e, 2-((4-Morpholinophenyl)amino)-N-(4-(3,4,5-trimethoxyphenyl)thiazol-2-yl)acetamide] gave an IC50 [1] of 35 ± 1.7 µM, an IC50 [2] of 25.7 ± 1.3 µM and an IC50 [4] of 41.5 ± 2.1 µM. It also gave an IC50 [5] of 31.2 ± 1.6 µM.
COc1cc(-c2csc(NC(=O)CNN)n2)cc(OC)c1OC [Compound 8, 2-Hydrazinyl-N-(4-(3,4,5-trimethoxyphenyl)thiazol-2-yl)acetamide] showed an IC50 [1] of 8.66 ± 0.4 µM, an IC50 [2] of 3.35 ± 0.2 µM and an IC50 (tubulin) of 3.91 ± 0.24 µM. The IC50 [4] was 6.15 ± 0.3 µM and the IC50 [5] was 5.32 ± 0.3 µM.
COc1cc(-c2csc(NC(=O)CN/N=C3\C(=O)Nc4ccc(Cl)cc43)n2)cc(OC)c1OC [Compound 9a, (Z)-2-(2-(5-Chloro-2-oxoindolin-3-ylidene)hydrazinyl)-N-(4-(3,4,5-trimethoxyphenyl)thiazol-2-yl)acetamide] gave an IC50 [1] of 9.8 ± 0.5 µM, an IC50 [2] of 7.32 ± 0.4 µM and an IC50 (tubulin) of 2.38 ± 0.14 µM. The IC50 [4] was 10.6 ± 0.5 µM and the IC50 [5] was 10.1 ± 0.5 µM.
Work on COc1cc(-c2csc(NC(=O)CN/N=C3\C(=O)Nc4ccc(C)cc43)n2)cc(OC)c1OC [Compound 9b, (Z)-2-(2-(5-Methyl-2-oxoindolin-3-ylidene)hydrazinyl)-N-(4-(3,4,5-trimethoxyphenyl)thiazol-2-yl)acetamide] yielded an IC50 [1] of 11.6 ± 0.6 µM, an IC50 [2] of 8.04 ± 0.4 µM and an IC50 (tubulin) of 4.21 ± 0.26 µM. It also gave an IC50 [4] of 13.4 ± 0.7 µM and an IC50 [5] of 9.93 ± 0.5 µM.
With COc1cc(-c2csc(Nc3csc(N)n3)n2)cc(OC)c1OC [Compound 10, N^4-(4-(3,4,5-Trimethoxyphenyl)thiazol-2-yl)thiazole-2,4-diamine] the IC50 [1] was 60.6 ± 3 µM, the IC50 [2] was 49.6 ± 2.5 µM and the “cytotoxic effect, class in words” value [6] was “moderate-to-weak”. It also gave an IC50 [4] of 48 ± 2.4 µM and an IC50 [5] of 55.3 ± 2.8 µM.
In the case of COc1cc(-c2csc(NC(=O)NCCCl)n2)cc(OC)c1OC [Compound 11, 1-(2-Chloroethyl)-3-(4-(3,4,5-trimethoxyphenyl)thiazol-2-yl)urea], the IC50 [1] is reported as 95.8 ± 4.8 µM, the IC50 [2] is reported as 93 ± 4.6 µM and the “cytotoxic effect, class in words” value [6] is reported as “weak (51–100 (weak))”. For the same molecule, the IC50 [4] was 89.9 ± 4.5 µM and the IC50 [5] was 86.7 ± 4.3 µM.
Work on COc1cc(-c2csc(NC(=O)NCCNc3ccccc3)n2)cc(OC)c1OC [Compound 12, 1-(2-(Phenylamino)ethyl)-3-(4-(3,4,5-trimethoxyphenyl)thiazol-2-yl)urea] yielded an IC50 [1] greater than 100 µM, an IC50 [2] greater than 100 µM and an IC50 [4] of 91.8 ± 4.6 µM. It also gave an IC50 [5] of 88.5 ± 4.4 µM.
For CCN1CCN(CCNC(=O)Nc2nc(-c3cc(OC)c(OC)c(OC)c3)cs2)CC1 [Compound 13a, 1-(2-(4-Ethylpiperazin-1-yl)ethyl)-3-(4-(3,4,5-trimethoxyphenyl)thiazol-2-yl)urea], the IC50 [1] was 16.9 ± 0.8 µM, the “cytotoxic activity, class in words, MCF-7” value [1] was “strong (11–20 (strong))” and the IC50 [2] was 14.2 ± 0.7 µM. The “cytotoxic activity … HepG2” value [2] was “strong (11–20 (strong))”, the IC50 (tubulin) was 5.11 ± 0.31 µM and the IC50 [4] was 32.4 ± 1.6 µM. For the same molecule, the “cytotoxic activity, class in words, HeLa” value [4] was “moderate (21–50 (moderate))”, the IC50 [5] was 20.1 ± 1 µM and the “cytotoxic activity … HCT-116” value [5] was “strong (11–20 (strong))”.
COc1cc(-c2csc(NC(=O)NCCN3CCOCC3)n2)cc(OC)c1OC [Compound 13b, 1-(2-Morpholinoethyl)-3-(4-(3,4,5-trimethoxyphenyl)thiazol-2-yl)urea] gave an IC50 [1] of 32 ± 1.6 µM, an IC50 [2] of 25.7 ± 1.3 µM and an IC50 [4] of 43.9 ± 2.2 µM. For the same molecule, the IC50 [5] was 27.4 ± 1.4 µM.
